Compound activity from PubChem BioAssay.
An excerpt weighted towards active compounds, which were near 9.6% of everything screened.
APP transl inh: APP translation inhibition | SH-SY5Y APP 5'UTR-luciferase reporter, luminescence | inhibition, % at 2 µM | actives 0.82% (n = 190,000);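 active = inhibition above a set limit, derived from the sample mean plus 3 SD, cut at about 45% in these data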
MT stabilize HCS: stabilizes microtubules in HeLa cells; HeLa tubulin immunostaining HCS, 24 h; share of cells brighter than vehicle mean+2SD; % tubulin-high responders, % at 10 µM; actives 0.83% (n = 200,000); AID 2205;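 active = plate Z-score above 3 for both tubulin-high and condensed-nucleus cell shares, with cell loss under 80%, at 10 µM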;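 note: anti alpha tubulin signal scored within the nucleus-defined area of each cell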
Ba/F3 V617F tox: lowers viability of Ba/F3 cells expressing EpoR and JAK2V617F; ATP luminescence; inhibition, % at 5.6 µM; AID 1446; actives 1.1% (n = 220,000);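 active = inhibition above the campaign mean plus 3 SD over all tested compounds, cut at about 24% in these data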;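 note: cytokine-independent growth of Ba/F3 cells driven by EpoR plus mutant JAK2; 0% = DMSO-treated cells and 100% = JAK inhibitor I control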
b-catenin transl: beta-catenin nuclear translocation modulation. AID 1665. actives 0.3% (n = 190,000). HeLa beta-catenin nuclear translocation, immunofluorescence imaging. nuclear translocation activity, % at 5 µM;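 active = nuclear translocation activity above 50% at 5 µM, with a well cell count of 50 or more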;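 note: per-cell ratio of nuclear to cytoplasmic median beta-catenin stain intensity; plate controls were DMSO negative control for no effect and GSK-3 inhibitor IX positive control for full effect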
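Signal – beta-catenin immunofluorescence imaging with DAPI · Test system – human HeLa cell line · Dosing – 5 µM primary single dose, 0.1% DMSO, 0.02–20 µM confirmation series · Measure – % activation, nuclear-to-cytoplasmic median beta-catenin signal ratio per cell · Incubation – 24 h compound exposure at 37°C, 5% CO2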
L major viab: inhibitors of Leishmania major promastigote growth | AID 1063 | actives 9% (n = 200,000) | inhibition, % at 10 µM | Leishmania major promastigotes, resazurin fluorescence viability; in the data active = inhibition above about 50%;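 note: promastigotes grown with compound for 44 hours at 28 °C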
BaF3 parental: reduces parental Ba/F3 cell viability, JAK2V617F counter-screen; AID 1486; CellTiter-Glo ATP luminescence; inhibition, % at 5.6 µM; actives 1.1% (n = 220,000);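 active = inhibition above a per-campaign cutoff, the mean inhibition of all tested compounds plus 3 SD, cut at about 27% in these data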;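 note: 0% = DMSO wells and 100% = JAK Inhibitor I control wells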
BaF3 parental 2: reduces parental Ba/F3 viability, JAK2V617F counter-screen; shares compounds with Ba/F3 V617F tox; CellTiter-Glo luminescence; cells kept alive by added IL-3; inhibition, % at 5.6 µM; actives 31% (n = 580); AID 1520;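 active = cell growth inhibition above the hit limit set in the earlier mutant JAK2 cell screen, cut at about 27% in these data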;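 note: plate controls were DMSO-treated cells for no effect and JAK Inhibitor I control wells for full effect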
JAK2V617F confrm: confirmation: loss of viability in JAK2V617F-dependent Ba/F3 cells; shares compounds with Ba/F3 V617F tox; Ba/F3 EpoR-JAK2V617F viability, CellTiter-Glo luminescence; inhibition, % at 5.6 µM; actives 66% (n = 580); AID 1521;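 active = mean inhibition above the hit cutoff derived in the earlier primary screen, cut at about 25% in these data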;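 note: 0% = DMSO-treated cells and 100% = JAK inhibitor I control wells; higher means lower luminescence from reduced cell ATP and viability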
The depositor's hits bear a star; . = not tested or not shown.

SMILES | APP transl inh | MT stabilize HCS | Ba/F3 V617F tox | b-catenin transl | L major viab | BaF3 parental | BaF3 parental 2 | JAK2V617F confrm
O=C(COC(=O)c1ccncc1)Nc1cc(Cl)ccc1Cl | 17.9 | 1.8 | 44.9* | -1.6 | -7.0 | 3.9 | -4.8 | -1.1
CCN(CC)S(=O)(=O)c1ccc(N/N=C/c2ccc(O)cc2O)nc1 | 80.9* | 2.2 | 49.8* | . | 98.5* | 6.4 | 83.3* | 92.6*
O=C(CNC(=S)N(Cc1ccccc1F)C1CCCCC1)NCC1CCCO1 (configuration not stated) | 13.3 | 1.7 | -0.5 | -0.8 | 1.6 | 3.9 | . | .
COc1ccc(Nc2nc(N)nc(CCl)n2)cc1 | . | . | 45.2* | 0.5 | . | -1.0 | -0.6 | 65.5*
CCN(C(=O)CN1CCOCC1)C1(C)C(=O)c2ccccc2C1=O | 7.5 | 2.4 | 1.6 | 2.8 | -3.0 | 6.7 | . | .
COCCNc1oc(-c2cccs2)nc1S(=O)(=O)c1ccc(C)cc1 | 0.9 | 4.2 | 0.0 | -0.6 | 4.7 | 5.6 | . | .
O=S(=O)(c1ccccc1)N1CCN(C2CCCCCCC2)CC1 | 2.8 | 3.9 | 2.8 | . | 45.5 | 2.0 | . | .
COCCNC(=O)CN(C(=O)c1ccc(N2CCCC2)nc1)c1ccccc1 | 2.1 | 2.2 | 63.6* | 1.0 | -1.6 | 9.1 | -4.2 | -5.2
COc1ccc(N(C(=O)CCl)C(C(=O)NCCc2ccccc2)c2cccs2)cc1Cl (configuration not stated) | -2.0 | 31.9 | 101.1* | -2.0 | 100.4* | -1.9 | 25.2 | 99.3*
Cc1cccc(Nc2nc(NCc3ccco3)c3ccccc3n2)c1 | 17.8 | 2.3 | 32.6* | -1.8 | 100.5* | 12.6 | 49.5* | 52.5*
COc1ccc([N+](=O)[O-])cc1N(CC(=O)NCCCOC(C)C)S(C)(=O)=O | 20.9 | 1.5 | 0.9 | 3.7 | -0.5 | 6.8 | . | .
CCCCn1c(C)csc1=Nc1cccnc1 | -5.9 | 1.5 | 3.3 | -2.7 | 29.1 | 3.4 | . | .
COc1ccccc1-c1nnc(Sc2nc([N+](=O)[O-])nn2C)o1 | . | 3.7 | 60.3* | 4.3 | 96.8* | 19.1 | 5.8 | 86.8*
CCc1ccc(C2=NN(CCC(=O)NCc3cccs3)C(=O)CC2)cc1 | 1.9 | 5.4 | 3.6 | -1.1 | -1.0 | 7.0 | . | .
OC1(c2ccc(Cl)cc2)CCN(Cc2cn[nH]c2-c2ccc(F)cc2)CC1 | . | . | 45.2* | -2.2 | . | 2.7 | 18.3 | 34.5*
CC(C)C[C@H](NC(=O)OC(C)(C)C)c1nnc(SCC(=O)Nc2ccc(Br)cc2)o1 | -5.3 | 1.8 | 99.3* | -3.0 | -6.4 | 3.0 | -5.5 | -1.5
Cc1ccc(N/C(=C\C(=O)c2ccccc2)C(=O)O)cc1 | -60.0 | 0.9 | 40.2* | 0.1 | 1.3 | 8.7 | -2.5 | -1.5
CC(C)CCN=Cc1c(O)n(-c2ccccc2)c(=O)c2ccccc12 | 5.4 | 0.9 | -0.2 | . | 20.6 | 6.2 | . | .
CN(C)c1ccnc(NCc2ccccc2)c1C#N | -19.3 | 2.8 | -0.8 | 9.8 | 0.6 | 0.5 | . | .
CCCOc1ccc(Cc2nc(N)nc(N)n2)cc1 | 1.1 | 5.1 | 39.8* | -2.6 | -4.9 | 11.8 | 8.4 | 18.5
COC(CN(C(=O)CCl)C(C(=O)NC1CCCCC1)c1ccc(C)cc1)OC (configuration not stated) | 4.5 | 8.3 | 91.2* | 2.3 | 71.8* | 4.8 | 0.9 | 17.1
COC(=O)C(C(=O)OC)C(C)C(C(=O)OC)C(=O)OC | 15.8 | 1.6 | 61.0* | . | 0.3 | 11.6 | -6.1 | -5.7
Oc1c(C(Nc2nc3ccccc3s2)c2ccco2)ccc2cccnc12 (configuration not stated) | 68.5* | 24.4 | 26.0* | 1.6 | 100.1* | 7.4 | 35.2* | 88.9*
O=C(NCCOc1ccccc1)c1ccccc1[N+](=O)[O-] | -11.0 | 3.2 | -1.1 | -4.7 | -4.8 | 6.4 | . | .
